Data published in ChEMBL document CHEMBL1157427, “In vitro and in vivo anti-tumoral activities of imidazo[1,2-a]quinoxaline, imidazo[1,5-a]quinoxaline, and pyrazolo[1,5-a]quinoxaline derivatives” (Bioorg Med Chem, 2008).
Activity calls are given as the source filed them. No cut-off for these calls is given here.

Legend:
A-375 = experiment: Cytotoxicity against human A375 cells after 96 hrs by MTT assay; type: functional, cell-based; conditions: A-375, 96 h
How it was run: (§1)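 Cells were seeded at 5000/well in DMEM (M4Be) or RPMI-1640 (others) and attached overnight. They were then exposed for 96 h at 37 °C, 5% CO2 to 10^-4 to 10^-10 […] in 1% DMSO/medium. MTT was added for 4 h, formazan dissolved in isopropanol/1 M HCl, and OD read at 570 nm. Survival was taken as % of vehicle control and IC50 as 50% growth inhibition. ≥3 experiments in triplicate; mean ± SD.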

Raji = experiment: Cytotoxicity against human Raji cells after 96 hrs by MTT assay; type: functional, cell-based; how it was run: as §1
[1] = Cytotoxicity against human RPMI7591 cells after 96 hrs by MTT assay; type: functional, cell-based
LS174T = experiment: Cytotoxicity against human LS174T cells after 96 hrs by MTT assay; type: functional, cell-based; how it was run: as §1
[2] = Cytotoxicity against human M4Be cells after 96 hrs by MTT assay; type: functional, cell-based; how it was run: as §1
[3] = Toxicity in ip dosed Swiss mouse; type: organism-based; conditions: in vivo
How it was run: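 Single intraperitoneal doses of 30 to 300 mg/kg given to healthy Swiss mice. Compound dissolved in intralipid/DMSO (50:50, v/v) because of poor water solubility. Read-out is the 50% lethal dose (LD50).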

MCF7 = experiment: Cytotoxicity against human MCF7 cells after 96 hrs by MTT assay; type: functional, cell-based; conditions: MCF7, 96 h; how it was run: as §1
M4Be = experiment: Antitumor activity against human M4Be cells xenografted Swiss nude mouse assessed as reduction in tumor volume at 20 mg/kg, ip administered twice a week for 3 weeks measured from day 18 to day 55; type: functional, organism-based; design: dose 20 mg/kg
How it was run: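 Female Swiss nude mice (7 weeks old) were given 3×10^6 M4Be cells s.c. in the flank. At ~0.7 cm3 they were randomized, 6 per group, and received 20 mg/kg twice weekly (Mon/Thu) for 3 weeks in intralipid/DMSO (50:50), with the cycle repeated after 15 days. Controls received vehicle. Calipers twice weekly, V = 0.5ab². Repeated-measures ANOVA with contrast test, significance 0.02. Mean ± SEM.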

Compound | IC50 (A-375) [µM] | further results
CNc1nc2ccccc2n2nc(CC(C)C)cc12 | 78.6 | –
CNc1nc2ccccc2n2cncc12 | 85.3 | –
CC(C)Cc1cnc2c(N(C)C)nc3ccccc3n12 | 66.3 | –
CN(C)c1nc2ccccc2n2cncc12 | 121 | –
COc1nc2ccccc2n2c(CCc3ccccc3)cnc12 | 47.8 | –
CN(C)c1nc2ccccc2n2c(CCc3ccccc3)cnc12 | 80.1 | –
CN(Cc1cnc2nc(N)nc(N)c2n1)c1ccc(C(=O)N[C@@H](CCC(=O)O)C(=O)O)cc1 [METHOTREXATE] | – | IC50 (Raji): 0.04 µM
Clc1nc2ccccc2n2c(CCc3ccccc3)cnc12 | 24 | –
CC(C)Cn1cnc2c(N)nc3ccccc3c21 [IMIQUIMOD] | – | IC50 [1]: 53.7 µM; IC50 (LS174T): 34.4 µM; IC50 [2]: 33.5 µM
Cc1cccc(Cl)c1Nc1nc2ccccc2n2c(CCc3ccccc3)cnc12 | 329 | –
Nc1nc2ccccc2n2c(CCc3ccccc3)cnc12 | 2.35 | –
CNc1nc2ccccc2n2c(CC(C)C)cnc12 | 31.6 | –
CNc1nc2ccccc2n2c(C)ncc12 | 100 | –
CNc1nc2ccccc2n2c(CCc3ccccc3)cnc12 | – | IC50 [1]: 4.23 µM; IC50 (LS174T): 4.12 µM; IC50 (Raji): 6.23 µM; LD50 [3]: > 300 mg/kg; IC50 [2]: 2.58 µM; IC50 (MCF7): 1.08 µM; Activity (M4Be): Active
Cc1cccc(Cl)c1Nc1nc2ccccc2n2c(CC(C)C)cnc12 | > 400 | –
CNc1nc2ccccc2n2c(-c3ccccc3)ncc12 | > 400 | –
CCc1c2c(nc3ccc(OC(=O)N4CCC(N5CCCCC5)CC4)cc13)-c1cc3c(c(=O)n1C2)COC(=O)[C@]3(O)CC [IRINOTECAN] | – | IC50 (LS174T): 1.16 µM
CC(C)Cc1cc2c(N(C)C)nc3ccccc3n2n1 | 101 | –
